# Assay outcomes (PubChem BioAssay)
# Shown are actives, neighbours in structure and some others; about 4.5% of the full set was active somewhere.
# OX1R antag-1: antagonists of human orexin 1 receptor (OX1R) | Orexin/Hypocretin receptor type 1 (Homo sapiens), O43613 | OX1R-expressing cells, FRET antagonist read-out | inhibition, % at 6.6 µM | 330,000 tested, 1.8% active | AID 485270, 2010; in the data active = inhibition mostly above about 38%, no sharp cut-off; inactive = mostly below about 40%;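 also: 0% = agonist challenge alone and 100% = reference antagonist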
# Target sequence (O43613 whole entry, looked up): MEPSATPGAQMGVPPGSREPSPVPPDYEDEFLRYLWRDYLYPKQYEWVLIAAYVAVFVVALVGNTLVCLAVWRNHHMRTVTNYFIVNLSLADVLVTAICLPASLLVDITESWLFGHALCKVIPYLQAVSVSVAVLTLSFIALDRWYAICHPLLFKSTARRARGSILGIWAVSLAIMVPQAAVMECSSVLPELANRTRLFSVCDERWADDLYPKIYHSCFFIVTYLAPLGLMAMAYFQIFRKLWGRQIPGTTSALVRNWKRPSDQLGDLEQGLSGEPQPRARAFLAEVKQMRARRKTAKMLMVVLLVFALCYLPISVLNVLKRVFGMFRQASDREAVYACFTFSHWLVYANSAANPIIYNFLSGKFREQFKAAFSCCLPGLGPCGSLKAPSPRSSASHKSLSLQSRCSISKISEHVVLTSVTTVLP
# CHO parental Ca: ATP-evoked calcium signal inhibitors, parental CHO, primary screen, counter-screen for OX1R antagonist project, cell-based, fluorescence, Fluo-8 calcium dye; parental CHO-K1, ATP-induced calcium, Fluo-8 fluorescence; inhibition, % at 5.6 µM; 330,000 tested, 0.63% active; AID 463079, 2010;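 active = inhibition above that plate's mean sample inhibition plus 3 SD, cut at about 26% in these data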;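 also: 0% = ATP-challenged DMSO wells and 100% = DMSO wells without ATP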
#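 Assay system: untransfected parental CHO cell line. Also added: ATP agonist challenge. Dosing: one dose, 5.6 µM nominal. Measured by: Fluo-8 fluorescence. Read-out: % inhibition. Benchmarks: ATP wells versus no-ATP DMSO wells. Repeats: no replicates.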
# GPR7 antagonist: GPR7 receptor antagonists, primary screen, cell-based, fluorescence, single concentration; Neuropeptides B/W receptor type 1 (Homo sapiens), P48145; GPR7-expressing cells, fluorescence antagonist assay; inhibition, % at 4.4 µM; 290,000 tested, 1.1% active; AID 1861, 2009; in the data active = inhibition above about 16%, passing the limit was not always enough;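 also: cells stimulated with the agonist NPW; 0% = agonist with vehicle and 100% = vehicle without agonist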
# TAAR1 agonist: human TAAR1 agonists, primary screen, Fluo-8 calcium fluorescence, CHO RD-HGA16 cells. Trace amine-associated receptor 1 (Homo sapiens), Q96RJ0. vehicle wells 0%, saturating PEA agonist 100%. activation, % at 3 µM. 360,000 tested, 0.99% active. AID 624467, 2012;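 active = activation above the mean activation of all test compounds in the run plus 3 SD, cut at about 38% in these data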
# Target sequence (Q96RJ0 whole entry, looked up): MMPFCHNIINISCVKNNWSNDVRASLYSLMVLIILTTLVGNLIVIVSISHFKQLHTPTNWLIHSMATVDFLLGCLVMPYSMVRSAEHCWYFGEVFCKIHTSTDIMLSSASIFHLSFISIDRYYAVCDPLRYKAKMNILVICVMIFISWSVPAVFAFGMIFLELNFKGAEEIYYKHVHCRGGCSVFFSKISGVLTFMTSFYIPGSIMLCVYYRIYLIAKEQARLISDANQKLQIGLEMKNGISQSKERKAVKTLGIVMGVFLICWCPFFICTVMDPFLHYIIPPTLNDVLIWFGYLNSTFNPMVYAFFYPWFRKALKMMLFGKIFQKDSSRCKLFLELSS
#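 Benchmarks: low control DMSO, high control PEA (EC100); System: CHO RD-HGA16 cells carrying human TAAR1 plus Gα16; Detection: Fluo-8 fluorescence, 5 s baseline then 140 s kinetic read; Schedule: 17-24 h plating, Fluo-8 75 min 37 °C, 30 min RT; Read-out basis: % activation from peak over basal fluorescence ratio, DMSO-to-PEA scaled.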
# TAAR1 antag: human TAAR1 antagonists, primary screen, Fluo-8 calcium fluorescence, CHO RD-HGA16 cells | AID 624466, 2012 | inhibition, % at 3 µM | Trace amine-associated receptor 1 (Homo sapiens), Q96RJ0 | antagonist | 360,000 tested, 1.5% active;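 active = inhibition above a per-plate cutoff, the mean inhibition of test compounds on that plate plus 3 SD, cut at about 49% in these data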;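 also: 0% = DMSO plus EC80 beta-PEA response and 100% = DMSO alone without agonist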
#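 Test system – hTAAR1-expressing CHO RD-HGA16 cells, Gα16-coupled · Reagent – β-PEA at EC80 concentration, post-compound challenge · Compound dosing – 3 µM, single point · Timing – 140 s kinetic read after compound, 140 s after agonist · Detection – Fluo-8 intracellular calcium dye fluorescence, real-time kinetic reads · Control set – DMSO and EC80 PEA controls · Repeats – n of 1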
# OX1R antag-2: OX1R (HCRTR1) antagonists, primary screen, fluorescence, CHO/OX1R cells, Fluo-8 calcium, orexin A. Fluo-8 calcium fluorescence. Orexin/Hypocretin receptor type 1 (Homo sapiens), O43613. inhibition, % at 5 µM. AID 434989, 2010. 330,000 tested, 0.43% active;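 active = inhibition above its plate's threshold, mean inhibition of all tested compounds on the plate plus 3 SD, cut at about 37% in these data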;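 also: 0% = orexin A challenge wells and 100% = SB-334867-A antagonist wells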
# * marks the source's active call; other numbers are inactive results; nt = not tested or not shown.
SMILES,OX1R antag-1,CHO parental Ca,GPR7 antagonist,TAAR1 agonist,TAAR1 antag,OX1R antag-2
Cc1cc2c(NCc3ccccc3)ncnc2s1,8.8,32.5*,-5.8,2.7,-10.0,23.2
C/C(=N\Nc1cc(C)nc(-c2ccccc2O)n1)c1ccccc1,10.5,-30.6,-0.9,11.9,29.0,-63.3
NC(=O)c1sc2nc3c(c(-c4cccs4)c2c1N)CCCC3,nt,nt,-11.9,nt,nt,nt
Cc1ccc(CN2CCN(CC(=O)N=Nc3c(O)[nH]c4ccccc34)CC2)cc1,65.6*,-27.2,-7.6,-0.3,9.3,-1.0
COc1ccc(C2CC(=O)C(c3ccc4ccccc4c3)=CN2Cc2ccccc2)cc1 (centres undefined),nt,nt,nt,-0.4,-39.8,nt
CC(C)(C)N=C1C([N+](=O)[O-])=CC=C2C1=NC1(CCCCC1)N2O,15.7,-0.6,-1.8,-0.1,-16.5,-20.0
CC1(C(=O)NCCc2ccccc2)Cc2c(-c3ccccc3)ccnc2O1 (centres undefined),nt,nt,nt,1.5,-16.9,nt
CCCS(=O)(=O)NC(=O)C1(C)CCN(C(=O)c2cc(F)cc(F)c2)C1 (centres undefined),nt,nt,nt,3.1,-9.7,nt
COc1ccc(-c2nc3ccc(C)cn3c2NCc2ccccc2)cc1SC1CCCCC1,18.2,93.6*,nt,nt,nt,76.6*
O=C(CSc1ccc(Cl)cc1)N/N=C/c1ccc([N+](=O)[O-])o1,25.4,-7.2,19.5,6.6,-2.2,-19.2
CCN(Cc1ccccc1)S(=O)(=O)c1ccc(C(=O)N(CCCN(C)C)c2nc3ccc(F)cc3s2)cc1,3.7,-7.4,0.6,41.1*,39.9,-14.6
CCOC(=O)c1cnc(-c2ccccc2)nc1Oc1ccc(Cl)c(Cl)c1,6.5,-3.7,18.5*,9.7,1.2,-7.3
COc1ccc(OC)c(CCNC(=O)c2ccc3c(c2)N(Cc2ccc(F)cc2)CCS3)c1,28.6,-17.1,21.1,nt,nt,27.4
COc1ccc(/C=C/C(=O)NC(=S)NNC(=O)c2ccco2)cc1,15.6,-12.7,4.9,17.9,24.5,-12.1
COc1ccc(CNCc2cc(Cl)ccc2O)cc1,32.8,-9.6,nt,34.2,13.3,-5.0
COc1ccc(/C=C/C(=O)NC(=S)Nc2cc([N+](=O)[O-])ccc2O)cc1OC,59.6*,-19.4,-1.7,7.8,14.0,-6.2
NC(=O)c1ncn([C@@H]2O[C@H](C(=O)Nc3ccc(C(=O)N4CCCCC4)cc3)[C@@H](O)[C@H]2O)n1,nt,nt,nt,1.2,-33.4,nt
Nc1[nH]c(C(=O)c2ccccc2)c(-c2ccccc2Br)c1C(=O)NCc1ccc(-c2ccccc2)cc1,nt,nt,nt,1.2,-14.0,nt
CC(C)NC(=O)N1Cc2cc(C(=O)NC3CCCCC3)nc(-c3cccc(-c4cccnc4)c3)c2[C@@H]1CCO,nt,nt,nt,4.0,25.1,nt
COc1ccc(Oc2cn[nH]c2-c2ccc(O)cc2O)cc1,0.7,8.8,9.0,2.6,-1.5,0.2
COc1ccc2cc(C(c3nnnn3C(C)(C)C)N3CCc4ccccc4C3)c(=O)[nH]c2c1 (centres undefined),19.8,-5.7,-12.9,nt,nt,-20.3
CC(C)OCC(O)CN1CCC(Cc2ccccc2)CC1 (centres undefined),9.0,-2.5,-4.0,2.3,-14.4,-4.0
COc1ccc(Nc2ccc(OC)cc2)cc1,16.6,-8.9,-1.3,-0.3,5.0,-13.3
N#Cc1ccccc1Sc1ccccc1C(=O)Nc1ccc2ccccc2c1,58.2*,2.4,6.5,1.3,29.9,2.6
COc1cc(NS(=O)(=O)c2ccc(C)cc2C)cc(OC)c1OC,27.6,50.6*,-2.3,8.5,33.6,30.2
SMILES,OX1R antag-1,CHO parental Ca,GPR7 antagonist,TAAR1 agonist,TAAR1 antag,OX1R antag-2
O=C(COC(=O)c1c(F)cccc1F)Nc1cccc(S(=O)(=O)N2CCCCC2)c1,nt,nt,nt,14.3,49.8*,nt
COC(=O)CC1OCC=C2CN3CCC45C6=CC(=O)C(=O)C([N+](=O)[O-])=C6NC4C1C2CC35 (centres undefined),nt,nt,nt,0.3,-27.5,nt
CCCC(=O)OC[C@H]1CN(C2CCCC2)S(=O)(=O)c2c(Oc3ccc(F)cc3)cccc2O1,nt,nt,nt,1.2,-17.6,nt
COc1cc2c(cc1OC)-c1cc3ccc(OC)c(OC)c3c[n+]1CC2,61.7*,-3.2,nt,3.7,-18.7,-12.6
CC(C)NC(=O)N[C@H]1CC[C@H](CC(=O)NCc2ccc(Oc3ccccc3)cc2)O[C@@H]1CO,nt,nt,nt,2.9,-1.0,nt
COc1ccc([N+](=O)[O-])cc1NC(=O)CSc1ccc2ccccc2c1,61.1*,23.6,1.3,0.5,21.5,-3.1
Cc1ccc(-n2c(-c3ccccc3)c[n+]3c2CCC3)cc1,22.9,-8.8,10.1,6.2,-3.8,-6.4
CCn1c2ccc(Cl)cc2c2nc3ccccc3nc21,68.6*,-16.4,0.8,4.7,-1.2,7.2
O=C(N/N=C/c1cccs1)c1cc(-c2ccc(Cl)s2)[nH]n1,58.9*,-4.0,-10.5,5.4,10.8,9.2
NC(=O)c1ccc(NCc2ccco2)c([N+](=O)[O-])c1,128.4*,-1.7,-4.6,5.5,8.9,-1.5
COc1ccc(NC(=O)C2CCN(S(=O)(=O)c3ccc(N4CCCC4=O)cc3)CC2)cc1OC,3.5,-20.4,-3.1,0.4,-5.5,-16.9
O=C1C2CC=CCC2C(=O)N1c1ccc(N2CCN(c3ccccn3)CC2)c([N+](=O)[O-])c1 (centres undefined),41.5,45.6*,1.5,8.8,12.7,26.6
O=C(CCc1nc(-c2cccs2)no1)Nc1cnc2ccccc2c1,18.1,-6.7,-2.0,42.0*,-15.4,0.3
O=C1C=C(N2CCOCC2)c2ccccc2C1=O,63.8*,-3.5,-9.4,4.8,13.4,-12.6
COc1cccc(NC(=O)c2cc(-c3ccc(OC)cc3OC)nc3ccccc23)c1,6.8,-5.7,nt,10.4,53.3*,-18.8
CCCCCCSc1cc(-c2nc3ccc(C)cn3c2NCCCC)ccc1OC,8.7,26.6,nt,11.1,48.2,36.1
CC(C)NC(=O)C1(C)CCN1C(=O)c1cccc(F)c1 (centres undefined),nt,nt,nt,-0.5,1.6,nt
O=C(NC(Nc1nc2ccc([N+](=O)[O-])cc2s1)(C(F)(F)F)C(F)(F)F)c1ccccc1Cl,89.7*,33.5*,42.6*,6.9,54.8*,25.1
CCC(=O)OCC(=O)Nc1ccc(OC)cc1[N+](=O)[O-],49.5*,-4.2,0.8,7.1,-3.7,-5.3
Cc1ccc(NC(=O)c2cccc(S(=O)(=O)Nc3c(C)n(C)n(-c4ccccc4)c3=O)c2)cc1C,nt,nt,nt,4.5,-6.4,nt
